# According to ChEMBL document CHEMBL4706741, “De Novo Design, Synthesis, and Mechanistic Evaluation of Short Peptides That Mimic Heat Shock Protein 27 Activity” (ACS Med Chem Lett, 2021):
# Active and inactive are the calls of the source. The rule behind the calls is not given here. Where a SMILES comes first, the peptide text is derived from it.
# Assays:
# Format in all cases: functional
# [1] = Chaperone like activity at heat-induced citrate synthase aggregation assessed as aggregation at 200 uM incubated for 5 mins followed by heat stimulation for 3 mins in 43 degC and measured after 60 mins by fluorimetric analysis (reference value: 100%); conditions: time 68.0 min
# How it was run: (§1)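 Thermal aggregation of citrate synthase (150 nM). Peptides were brought to 43 °C in buffer, and CS was added once the temperature had equilibrated. Light scattering at 360 nm was monitored over time. CS with 1% DMSO was set as 100% aggregation, with an Hsp27 (600 nM) chaperone reference run on the same day. Mean ± SEM of at least two or three independent experiments.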
# [2] = Chaperone like activity at heat-induced citrate synthase aggregation assessed as aggregation incubated for 5 mins followed by heat stimulation for 3 mins in 43 degC and measured after 60 mins by fluorimetric analysis relative to control; conditions: time 68.0 min; how it was run: as §1
# [3] = Chaperone like activity at kappa-casein amyloid formation at 200 uM measured upto 21 hrs by fluorescence based assay; conditions: time hrs <=21
# [4] = Chaperone like activity at Gdn-Cl/DTT-induced citrate synthase aggregation assessed as aggregation at 200 uM incubated for 5 mins followed by heat stimulation for 3 mins in 43 degC and measured after 60 mins by fluorimetric analysis (reference value: 100%); conditions: time 68.0 min
# How it was run: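 Citrate synthase (150 nM) unfolded with guanidine chloride and DTT at room temperature, then a small aliquot diluted into refolding buffer with peptide (200 μM) or Hsp27 (600 nM). Aggregation followed by light scattering for 1 h. The 1% DMSO control at 1 h was taken as 100% aggregation. Mean ± SEM of at least two independent experiments.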
# [5] = Chaperone like activity at heat-induced citrate synthase aggregation assessed as aggregation at 150 uM incubated for 5 mins followed by heat stimulation for 3 mins in 43 degC and measured after 60 mins by fluorimetric analysis (reference value: 100%); conditions: time 68.0 min; how it was run: as §1
# [6] = Chaperone like activity at heat-induced citrate synthase aggregation assessed as aggregation at 0.6 uM incubated for 5 mins followed by heat stimulation for 3 mins in 43 degC and measured after 60 mins by fluorimetric analysis (reference value: 100%); conditions: time 68.0 min; how it was run: as §1
# [7] = Chaperone like activity at heat-induced citrate synthase aggregation assessed as aggregation at 60 uM incubated for 5 mins followed by heat stimulation for 3 mins in 43 degC and measured after 60 mins by fluorimetric analysis (reference value: 100%); conditions: time 68.0 min; how it was run: as §1
# [8] = Chaperone like activity at heat-induced citrate synthase aggregation assessed as aggregation at 30 uM incubated for 5 mins followed by heat stimulation for 3 mins in 43 degC and measured after 60 mins by fluorimetric analysis (reference value: 100%); conditions: time 68.0 min; how it was run: as §1
# [9] = Chaperone like activity at heat-induced citrate synthase aggregation assessed as aggregation at 100 uM incubated for 5 mins followed by heat stimulation for 3 mins in 43 degC and measured after 60 mins by fluorimetric analysis (reference value: 100%); conditions: time 68.0 min; how it was run: as §1
# [10] = Chaperone like activity at heat-induced citrate synthase aggregation assessed as aggregation at 1.2 uM incubated for 5 mins followed by heat stimulation for 3 mins in 43 degC and measured after 60 mins by fluorimetric analysis (reference value: 100%); conditions: time 68.0 min; how it was run: as §1
# [11] = Chaperone like activity at kappa-casein amyloid formation at 10 to 200 uM measured upto 21 hrs by fluorescence based assay; conditions: dose 10-200 µM, time hrs <=21
Compound,Activity [1] [%],further results
H-DWDPF-OH,110,
H-GPSWDPFRDW-OH,46,Activity [2]: Dose-dependent effect; Activity [3]: inactive
N[C@H](CO)C(=O)N[C@H](Cc1c[nH]c2ccccc12)C(=O)N[C@H](CC(=O)O)C(=O)N1CCC[C@@H]1C(=O)N[C@H](Cc1ccccc1)C(=O)O,90,
H-AWDPF-OH,96,
H-SWDPFRD-OH,57,Activity [4]: 52%
H-SWDPFRDW-OH,13,Activity [2]: Dose-dependent effect; Activity [4]: 0%
N[C@@H](Cc1c[nH]c2ccccc12)C(=O)N[C@@H](CC(=O)O)C(=O)N1CCC[C@H]1C(=O)N[C@@H](Cc1ccccc1)C(=O)O (H-WDPF-OH),115,
H-SWDPA-OH,78,
H-SWAPF-OH,81,
H-WDPFR-OH,98,
H-SADPF-OH,86,
H-SWDAF-OH,80,
H-SWDPFR-OH,96,
N[C@@H](CO)C(=O)N[C@@H](Cc1c[nH]c2ccccc12)C(=O)N[C@@H](CC(=O)O)C(=O)N1CCC[C@H]1C(=O)N[C@@H](Cc1ccccc1)C(=O)O,46,Activity [5]: 15%; Activity [2]: Dose-dependent effect; Activity [6]: 92%; Activity [7]: 63%; Activity [8]: 73%; Activity [9]: 23%; Activity [10]: 75%; Activity [4]: 63%; Activity [11]: inactive
